# The source made the active and inactive calls. The rule behind the calls is not given here.
# What was measured:
# Leukemic stem cell [1] = assay: Cytotoxicity against human leukemic stem cells (Lin-/CD34+/CD38-/CD123+) in myeloid leukemia cell line KG-1a assessed as reduction in LSC population at >1 uM incubated for 72 hrs
# [2] = Stability in human plasma assessed as reduction in parent compound concentration at 20 uM measured after 4 hrs by UPLC-MS/MS analysis; format: ADME, cell-free
# Outline: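 Human plasma, with or without 1 μM EHNA as ADA inhibitor, was spiked with 20 μM compound at 37 °C/5% CO2. Samples were quenched in methanol, 1:3 sample:methanol, kept 30 min on ice and centrifuged. The supernatant was dried, reconstituted in 10% acetonitrile and quantified by UPLC-MS/MS over time.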
# Adenosine deaminase [3] = target: T1, Adenosine deaminase (Bos taurus, UniProt P56658); assay: Metabolic stability assessed as bovine recombinant adenosine deaminase-mediated 3'-deoxyinosine metabolite formation by measuring shift in maximum absorption at 62.5 uM measured after 2 mins by UV absorption spectra based analysis; format: ADME; conditions: cattle
# T1 sequence (P56658 whole entry): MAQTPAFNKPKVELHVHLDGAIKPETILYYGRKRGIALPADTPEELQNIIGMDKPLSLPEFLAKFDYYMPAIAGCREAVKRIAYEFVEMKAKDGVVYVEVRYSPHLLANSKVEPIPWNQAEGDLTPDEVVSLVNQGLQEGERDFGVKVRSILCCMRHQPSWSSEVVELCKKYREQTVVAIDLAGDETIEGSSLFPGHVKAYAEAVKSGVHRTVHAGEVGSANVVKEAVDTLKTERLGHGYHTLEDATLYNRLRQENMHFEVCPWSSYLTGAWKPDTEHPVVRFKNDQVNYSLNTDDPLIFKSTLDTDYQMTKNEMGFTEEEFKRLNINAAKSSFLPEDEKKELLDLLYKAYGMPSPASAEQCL
# Outline: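 Bovine recombinant ADA suspension was diluted in phosphate buffer, pH 7.4, and filtered at 0.2 μm. Substrate at 62.5 μM was added to 17 μL of the ADA solution. UV spectra were scanned at 220–350 nm, 2 nm resolution, every 0.1 min for 10 min to 12 h, with an ADA-only blank subtracted. The read-out is the shift of the 265 nm maximum.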
# KG-1 [4] = assay: Cytotoxicity against human KG-1 cells assessed as maximum cell growth inhibition incubated for 72 hrs by MTS assay relative to control; format: functional
# Outline: (§1)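 Cells from the 20-line panel were seeded the day before dosing, then exposed to compound for 72 h. MTS was added, followed by 4 h at 37 °C, and absorbance was read. Nine serial 3.16-fold dilutions were tested, top 198 μM, in duplicate. MI% is the maximum inhibitory effect across the tested concentration range.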
# MV4-11 = assay: Cytotoxicity against human MV4-11 cells assessed as maximum cell growth inhibition incubated for 72 hrs by MTS assay relative to control; format: functional
# Outline: as §1
# HepG2 [5] = assay: Cytotoxicity against human HepG2 cells assessed as cell death incubated for 72 hrs by MTS assay; format: functional; conditions: read-out: LC50 (the source's name)
# Outline: (§2)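 Contracted MTS assay. Cells seeded the day before treatment and exposed 72 h to nine serial concentrations (3.16-fold steps, top 198 μM), tested in duplicate. MTS added, then 4 h at 37 °C and absorbance read. LC50 is the concentration killing 50% of cells. MI% is the maximum inhibition over the tested range.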
# MCF7 [6] = assay: Cytotoxicity against human MCF7 cells assessed as maximum cell growth inhibition incubated for 72 hrs by MTS assay relative to control; format: functional
# Outline: as §1
# K562 [7] = assay: Cytotoxicity against human K562 cells assessed as cell death incubated for 72 hrs by MTS assay; format: functional; conditions: read-out: LC50 (the source's name)
# Outline: as §2
# CCRF-CEM [8] = assay: Cytotoxicity against human CCRF-CEM cells assessed as maximum cell growth inhibition incubated for 72 hrs by MTS assay relative to control; format: functional
# Outline: as §1
# HL-60 [9] = assay: Cytotoxicity against human HL-60 cells assessed as maximum cell growth inhibition incubated for 72 hrs by MTS assay relative to control; format: functional
# Outline: as §1
# CCRF-CEM [10] = assay: Cytotoxicity against human CCRF-CEM cells assessed as cell death incubated for 72 hrs by MTS assay; format: functional; conditions: read-out: LC50 (the source's name)
# Outline: as §2
# K562 [11] = assay: Cytotoxicity against human K562 cells assessed as maximum cell growth inhibition incubated for 72 hrs by MTS assay relative to control; format: functional
# Outline: as §1
# HepG2 [12] = assay: Cytotoxicity against human HepG2 cells assessed as maximum cell growth inhibition incubated for 72 hrs by MTS assay relative to control; format: functional
# Outline: as §1
# KG-1 [13] = assay: Cytotoxicity against human KG-1 cells assessed as cell death incubated for 72 hrs by MTS assay; format: functional
# Outline: as §2
# MCF7 [14] = assay: Cytotoxicity against human MCF7 cells assessed as cell death incubated for 72 hrs by MTS assay; format: functional; conditions: read-out: LC50 (the source's name)
# Outline: as §2
# MOLT-4 [15] = assay: Cytotoxicity against human MOLT-4 cells assessed as maximum cell growth inhibition incubated for 72 hrs by MTS assay relative to control; format: functional
# Outline: as §1
# MOLT-4 [16] = assay: Cytotoxicity against human MOLT-4 cells assessed as cell death incubated for 72 hrs by MTS assay; format: functional; conditions: read-out: LC50 (the source's name)
# Outline: as §2
# HL-60 [17] = assay: Cytotoxicity against human HL-60 cells assessed as cell death incubated for 72 hrs by MTS assay; format: functional; conditions: read-out: LC50 (the source's name)
# Outline: as §2
# Leukemic stem cell [18] = assay: Cytotoxicity against human leukemic stem cells (Lin-/CD34+/CD38-/CD123+) in myeloid leukemia cell line KG-1a assessed as preferential cell killing incubated for 72 hrs
# Adenosine deaminase [19] = target: T1, Adenosine deaminase; assay: Metabolic stability assessed as bovine recombinant adenosine deaminase-mediated 3'-deoxyinosine metabolite formation by measuring shift in maximum absorption at 62.5 uM measured upto 2 hrs by UV absorption spectra based analysis; format: ADME; conditions: cattle
# RL [20] = assay: Cytotoxicity against deoxynucleotidyl transferase-negative human RL cells assessed as cell death preincubated with adenosine deaminase inhibitor, EHNA for 5 mins followed by compound addition and […]; format: functional, cell-based
# [21] = Drug metabolism in mouse plasma assessed as metabolite formation by measuring reduction in parent compound concentration at 20 uM incubated for 24 hrs in presence of adenosine deaminase inhibitor, EHNA by UPLC/MS/MS analysis; format: ADME, cell-free
# Jurkat = assay: Potency index, ratio of 3'-Deoxyadenosine LC50 to test compound LC50 for cytotoxicity against human Jurkat cells assessed as cell death incubated for 72 hrs by MTS assay; format: functional
# [22] = Stability in human plasma assessed as reduction in parent compound concentration at 20 uM measured upto 4 hrs by UPLC-MS/MS analysis; format: ADME, cell-free
# RL [23] = assay: Potency index, ratio of 3'-Deoxyadenosine LC50 to test compound LC50 for cytotoxicity against human RL cells assessed as cell death incubated for 72 hrs by MTS assay; format: functional
# [24] = Prodrug activation assessed as Saccharomyces cerevisiae carboxypeptidase Y-mediated (2R)-2-(((((2S,4R,5R)-5-(6-amino-9H-purin-9-yl)-4-hydroxytetrahydrofuran-2-yl)methoxy)(hydroxy)phosphoryl)amino)propanoic acid formation at 5 mg measured over 1 hr by 31P-NMR analysis
# Outline: (§3)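 Prodrug (5 mg) in acetone-d6 with trizma buffer pH 7.6, with a t = 0 31P NMR (202 MHz) reference taken first. Carboxypeptidase Y stock (50 units/mL in trizma pH 7.6) added. 31P NMR spectra recorded over time to follow intermediate and aminoacyl phosphoramidate signals.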
# [25] = Prodrug conversion in human HL-60 cells assessed as fold increase in 3'-dATP level at 50 uM incubated for 2 hrs by LC-MS/MS analysis relative to 3'-Deoxyadenosine; format: ADME, cell-based; conditions: hl-60, 2 h
# [26] = Drug concentration in human plasma at 20 uM measured after 30 sec by UPLC-MS/MS analysis; format: ADME, cell-free
# [27] = Prodrug conversion in human CCRF-CEM cells assessed as fold increase in 3'-dATP level at 50 uM incubated for 2 hrs by LC-MS/MS analysis relative to 3'-Deoxyadenosine; format: ADME, cell-based
# K562 [28] = assay: Potency index, ratio of 3'-Deoxyadenosine LC50 to test compound LC50 for cytotoxicity against human K562 cells assessed as cell death incubated for 72 hrs by MTS assay; format: functional
# [29] = Prodrug activation assessed as Saccharomyces cerevisiae carboxypeptidase Y-mediated (2R)-2-(((((2S,4R,5R)-5-(6-amino-9H-purin-9-yl)-4-hydroxytetrahydrofuran-2-yl)methoxy)(phenoxy)phosphoryl)amino)propanoic acid formation at 5 mg measured for 4 mins by 31P-NMR analysis
# Outline: as §3
# RL [30] = assay: Cytotoxicity against deoxynucleotidyl transferase-negative human RL cells assessed as cell death preincubated with adenosine kinase inhibitor, A-134974 for 5 mins followed by compound addition and […]; format: functional, cell-based
# HL-60 [31] = assay: Potency index, ratio of 3'-Deoxyadenosine LC50 to test compound LC50 for cytotoxicity against human HL-60 cells assessed as cell death incubated for 72 hrs by MTS assay; format: functional
# CCRF-CEM [32] = assay: Potency index, ratio of 3'-Deoxyadenosine LC50 to test compound LC50 for cytotoxicity against human CCRF-CEM cells assessed as cell death incubated for 72 hrs by MTS assay; format: functional
# [33] = Prodrug conversion in human K562 cells assessed as fold increase in 3'-dATP level at 50 uM incubated for 2 hrs by LC-MS/MS analysis relative to 3'-Deoxyadenosine; format: ADME, cell-based; conditions: k562, 2 h
# [34] = Stability in human plasma assessed as reduction in parent compound concentration at 20 uM incubated for 4 hrs in presence of adenosine deaminase inhibitor, EHNA by UPLC-MS/MS analysis; format: ADME, cell-free
# [35] = Drug concentration in mouse plasma at 20 uM measured after 30 sec by UPLC-MS/MS analysis; format: ADME, cell-free
# CCRF-CEM [36] = assay: Cytotoxicity against deoxynucleotidyl transferase-positive human CCRF-CEM cells assessed as cell death preincubated with adenosine deaminase inhibitor, EHNA for 5 mins followed by compound addition and […]; format: functional, cell-based
# [37] = Prodrug conversion in human RL cells assessed as fold increase in 3'-dATP level at 50 uM incubated for 2 hrs by LC-MS/MS analysis relative to 3'-Deoxyadenosine; format: ADME, cell-based
compound,measurement,setting,value
Nc1ncnc2c1ncn2[C@@H]1O[C@H](CO)C[C@H]1O [CORDYCEPIN],Activity,Leukemic stem cell [1],Active
same,Stability,[2],Unstable
same,Stability,Adenosine deaminase [3],Unstable
C[C@H](N[P@@](=O)(OC[C@@H]1C[C@@H](O)[C@H](n2cnc3c(N)ncnc32)O1)Oc1ccccc1)C(=O)OCc1ccccc1,Imax,KG-1 [4],90%
C[C@H](N[P@](=O)(OC[C@@H]1C[C@@H](O)[C@H](n2cnc3c(N)ncnc32)O1)Oc1ccccc1)C(=O)OCc1ccccc1,Imax,MV4-11,100%
Nc1ncnc2c1ncn2[C@@H]1O[C@H](COP(=O)(NCC(=O)OCc2ccccc2)Oc2ccccc2)C[C@H]1O (some centres not stated),CC50,HepG2 [5],142 µM
same,Imax,MCF7 [6],87%
same,CC50,K562 [7],15.4 µM
same,Imax,CCRF-CEM [8],94%
same,Imax,HL-60 [9],82%
same,CC50,CCRF-CEM [10],14.9 µM
same,Imax,K562 [11],92%
same,Imax,HepG2 [12],59%
same,Imax,KG-1 [4],65%
same,LC50,KG-1 [13],136.56 µM
same,CC50,MCF7 [14],15.5 µM
same,Imax,MOLT-4 [15],93%
same,CC50,MOLT-4 [16],3.55 µM
same,CC50,HL-60 [17],45.2 µM
C[C@H](NP(=O)(OC[C@@H]1C[C@@H](O)[C@H](n2cnc3c(N)ncnc32)O1)Oc1ccccc1)C(=O)OCc1ccccc1 (some centres not stated) [FOSDESDENOSINE SIPALABENAMIDE],Activity,Leukemic stem cell [18],Active
same,Stability,Adenosine deaminase [19],Stable
same,Activity,RL [20],Active
same,Activity,Leukemic stem cell [1],Active
same,Drug metabolism,[21],Metabolite_Detected
same,RatioLC50,Jurkat,200
same,Stability,[22],Stable
same,RatioLC50,RL [23],3
same,Drug metabolism,[24],Metabolite_Detected
same,fold change (FC),[25],3
same,"concentration at 0.5 min, 20 µM",[26],10000 ng/mL
same,fold change (FC),[27],3
same,RatioLC50,K562 [28],3
same,Drug metabolism,[29],Metabolite_Detected
same,Activity,RL [30],Active
same,RatioLC50,HL-60 [31],3
same,RatioLC50,CCRF-CEM [32],3
same,fold change (FC),[33],3
same,Stability,[34],Stable
same,"concentration at 0.5 min, 20 µM",[35],0.5 ng/mL
same,Activity,CCRF-CEM [36],Active
same,fold change (FC),[37],3
CC(=O)O[C@H]1C(=O)[C@@]2(C)[C@H]([C@H](OC(=O)c3ccccc3)[C@]3(O)C[C@H](OC(=O)[C@H](O)[C@@H](NC(=O)c4ccccc4)c4ccccc4)C(C)=C1C3(C)C)[C@]1(OC(C)=O)CO[C@@H]1C[C@@H]2O [PACLITAXEL],Imax,KG-1 [4],89%
CCOC(=O)CCc1ccccc1OP(=O)(N[C@@H](C)C(=O)OCc1ccccc1)OC[C@@H]1C[C@@H](O)[C@H](n2cnc3c(N)ncnc32)O1 (some centres not stated),Imax,KG-1 [4],69%
same,fold change (FC),[25],2
same,fold change (FC),[27],2
same,fold change (FC),[33],2
same,fold change (FC),[37],2

# Reference: ChEMBL document CHEMBL5236602, “Synthesis and Characterization of NUC-7738, an Aryloxy Phosphoramidate of 3'-Deoxyadenosine, as a Potential Anticancer Agent” (J Med Chem, 2022)
